Shown are actives, neighbours in structure and some others; about 2.6% of the full set was active somewhere.
Platelet DG rel: inhibitors of platelet dense granule secretion, primary screen, cell-based, MLPCN, human platelets | inhibition, %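 (compounds screened at 7.5 µM in platelet-rich plasma)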 | actives 0.22% (n = 300,000) | human platelet-rich plasma, SFLLRN dense granule ATP release, luminescence;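 active means mean replicate score, as percent of positive control, at or above 50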
TAAR1 antag: human TAAR1 antagonists, primary screen, Fluo-8 calcium fluorescence, CHO RD-HGA16 cells; AID 624466, 2012; inhibition, % at 3 µM; actives 1.5% (n = 360,000); Trace amine-associated receptor 1 (Homo sapiens), Q96RJ0; antagonist;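 active means inhibition above a per-plate cutoff, the mean inhibition of test compounds on that plate plus 3 SD, cut at about 49% in these data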;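 further: 0% = DMSO plus EC80 beta-PEA response and 100% = DMSO alone without agonist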
Target sequence (Q96RJ0 whole entry, looked up): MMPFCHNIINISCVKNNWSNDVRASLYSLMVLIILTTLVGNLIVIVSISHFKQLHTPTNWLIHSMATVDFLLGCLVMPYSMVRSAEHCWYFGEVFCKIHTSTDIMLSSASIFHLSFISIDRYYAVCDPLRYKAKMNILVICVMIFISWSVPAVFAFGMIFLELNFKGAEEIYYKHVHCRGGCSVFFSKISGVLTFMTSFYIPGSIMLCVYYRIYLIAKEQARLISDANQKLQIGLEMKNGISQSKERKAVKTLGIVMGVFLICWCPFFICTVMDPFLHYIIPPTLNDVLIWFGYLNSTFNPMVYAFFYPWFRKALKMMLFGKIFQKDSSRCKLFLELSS
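System: RD-HGA16 CHO cells with stable hTAAR1 and Gα16 | Probe or stimulus: EC80 β-phenethylamine stimulus | Dosing: 3 µM, single point | Times: Dye loading 75 min at 37 °C, then 30 min room temperature | Measured by: Fluo-8 calcium-sensitive fluorescence | Read-out basis: % inhibition of agonist calcium response | Replicates: n of 1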
Rce1 inhib: yeast Rce1p protease inhibitors, primary screen, biochemical, fluorescence, cell-free homogeneous; calls only; AID 2563, 2010; yeast membranes, quenched prenylated peptide cleavage fluorescence; actives 0.27% (n = 290,000); CAAX prenyl protease 2 (Saccharomyces cerevisiae (strain ATCC 204508 / S288c)), Q03530;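 active means fall in fluorescence gain of 50% or more versus controls, with final raw signal at or below 3038400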;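 further: plate controls were neutral control wells for no effect and wells lacking membranes for full effect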
Target sequence (Q03530 whole entry, looked up): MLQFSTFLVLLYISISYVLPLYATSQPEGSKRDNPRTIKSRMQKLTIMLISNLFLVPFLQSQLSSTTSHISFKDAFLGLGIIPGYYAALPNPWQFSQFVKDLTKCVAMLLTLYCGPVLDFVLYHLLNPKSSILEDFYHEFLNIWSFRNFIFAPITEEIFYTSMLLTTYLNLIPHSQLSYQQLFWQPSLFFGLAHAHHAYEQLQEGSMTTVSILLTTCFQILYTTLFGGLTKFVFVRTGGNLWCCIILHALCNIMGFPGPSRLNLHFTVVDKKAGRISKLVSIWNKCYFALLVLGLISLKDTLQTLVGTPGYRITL
VLA-4 inh: inhibition in human VLA-4 binding assay, primary screen, VLA-4 allosteric modulator project, MLPCN library, flow cytometry, VLA-4 expressing cells; Integrin alpha-4 (Homo sapiens), P13612; ligand binding flow cytometry; inhibition, % (about 7 µM as worked out from the volumes in the protocol); actives 0.2% (n = 330,000); in the data active means inhibition above about 50%
TAAR1 ag: human TAAR1 agonists, primary screen, Fluo-8 calcium fluorescence, CHO RD-HGA16 cells; Trace amine-associated receptor 1 (Homo sapiens), Q96RJ0; vehicle wells 0%, saturating PEA agonist 100%; activation, % at 3 µM; actives 0.99% (n = 360,000);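 active means activation above the mean activation of all test compounds in the run plus 3 SD, cut at about 38% in these data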
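Benchmarks: low control DMSO, high control PEA (EC100); System: CHO RD-HGA16 cells carrying human TAAR1 plus Gα16; Detection: Fluo-8 fluorescence, 5 s baseline then 140 s kinetic read; Schedule: 17-24 h plating, Fluo-8 75 min 37 °C, 30 min RT; Read-out basis: % activation from peak over basal fluorescence ratio, DMSO-to-PEA scaled.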
Active calls of the source: *; i = inactive; . = no result given; + = active, no number.

SMILES	Platelet DG rel	TAAR1 antag	Rce1 inhib	VLA-4 inh	TAAR1 ag
Cc1ccccc1OCCNc1cc(N2CC(C)NC(C)C2)ccc1[N+](=O)[O-] (centres undefined)	-4.7	23.3	i	9.9	48.6*
COc1ccc2nc(C(F)(F)C(F)(F)F)c(C#N)c(N)c2c1	-5.8	4.9	i	9.9	42.3*
Cc1cc2ccccc2nc1SCC(=O)N1c2ccccc2CC1C (centres undefined)	67.4*	-15.4	i	11.6	-1.3
CCC(CC)NC(=O)C1CC(=O)N(CCc2ccc(F)cc2)C1 (centres undefined)	-5.0	-11.8	i	-2.9	4.6
O=C(CSCC(=O)Nc1nc(-c2ccc3c(c2)OCO3)cs1)Nc1nccs1	1.8	54.1*	i	-33.6	15.9
CCCCN1C(=O)/C(=C/C=C2\Oc3ccccc3N2CC)SC1=S	4.9	89.7*	i	.	180.1*
CCCC(=O)Nc1nnc([C@H]2C[C@H](O)[C@@H](CO)O2)s1	.	-12.3	.	.	1.5
CC1CCN(C(=O)c2cc3nc(-c4ccccc4)cc(-c4ccccc4)n3n2)CC1	4.4	1.6	+	11.0	13.9
O=C(O/N=C\c1ccc(N2CCCCC2)c([N+](=O)[O-])c1)c1cccc(C(F)(F)F)c1	-1.1	10.0	+	0.4	-2.5
CC(C)C(=O)Nc1ncc2c(n1)CC(c1cccs1)CC2=O (centres undefined)	64.7*	-1.9	i	14.6	5.1
COc1ccc(/C=N/Nc2nncc3ccccc23)cc1	68.3*	3.5	i	17.8	2.8
CC(/C=N/NC(=O)c1nnn(-c2nonc2N)c1C(C)C)=C\c1ccccc1	2.0	15.3	i	-4.7	8.0
COc1ccccc1OC(=O)Cc1cccc2ccccc12	-8.8	.	i	8.2	.
CCCCSCc1nc2nc(Cl)c(Cl)nc2[nH]1	.	-32.6	.	.	9.8
COc1ccc(/C=N/NC(=O)c2ccncc2)c(C(=O)O)c1OC	-2.3	-24.3	i	2.8	-2.4
O=C(Nc1ccc(S(=O)(=O)Nc2ccc(Cl)cc2)cc1)C1CCCO1 (centres undefined)	-1.0	5.2	i	10.6	41.1*
O=C(O)[C@H]1CCCC[C@H]1C(=O)NCCNC(=O)[C@@H]1CCCC[C@@H]1C(=O)O	-3.5	-2.9	i	4.7	7.0
Cc1ccc(S(=O)(=O)N2CCCOC2CNC(=O)C(=O)NCc2ccc3c(c2)OCO3)cc1 (centres undefined)	11.3	-11.1	i	-2.3	-2.0
Nc1nc(N)c(Br)c(Nc2ccc(Cl)c(Cl)c2)n1	.	-15.1	.	.	46.2*
CCOc1ccc(NS(=O)(=O)c2ccc(C(=O)N3CCCCCC3)cc2)cc1	2.2	29.3	i	-10.6	47.0*
O=c1c2ccccc2sn1-c1cc(S(=O)(=O)N2CCOCC2)ccc1N1CCCC1	-0.5	-5.9	i	0.8	37.3
CN1CCN(CCCNC(=O)c2cc3c(-c4ccc(Cl)cc4)nn(C)c3s2)CC1	17.1	-4.5	+	8.8	0.3
Oc1ccc(Cl)cc1Nc1nc(NCC2CCCO2)c2ccccc2n1 (centres undefined)	5.5	56.9*	i	-2.5	17.8
CCCCn1c(N)c(N(CCOC)C(=O)c2ccc(-n3c(C)ccc3C)cc2)c(=O)[nH]c1=O	-0.4	-16.5	i	8.3	1.8
Cc1ccc(/C=N/n2c(-c3ccccc3)n[nH]c2=S)cc1	-8.8	-29.6	i	-0.7	-2.2
SMILES	Platelet DG rel	TAAR1 antag	Rce1 inhib	VLA-4 inh	TAAR1 ag
O=C(Nc1ncc([N+](=O)[O-])s1)c1ccc2c(c1)OCO2	80.4*	15.5	i	-24.1	6.2
Cc1cccc(NC(=O)CCCNC(=O)c2ccc(Cl)cc2)n1	54.1*	-14.1	i	-12.9	-0.8
CC(C)c1c(C(=O)N/N=C/c2cccc3ccccc23)nnn1-c1nonc1N	16.1	5.9	+	2.6	1.4
Cc1cccc(C)c1NC(=O)CNC(=O)C1CCCN(C(=O)c2ccc(Cl)cc2)C1 (centres undefined)	.	-11.5	.	3.3	0.6
NC(=O)CNCCC(c1ccccc1)c1ccccc1	.	-33.9	.	8.6	3.9
CCOc1ccc(C(=O)O/N=C(\N)c2ccccn2)cc1	80.7*	4.7	i	-1.2	3.1
Nc1ccn([C@@H]2O[C@H](C(=O)N[C@H](Cc3ccccc3)C(=O)NCC(F)(F)F)[C@@H](O)[C@H]2O)c(=O)n1	.	-15.5	.	.	1.7
COc1ccc(/C=C/C(=O)c2ccc(C)c([N+](=O)[O-])c2)cc1O	-8.0	-1.1	i	6.9	14.3
COc1ccc(C(=O)/C=C/c2ccc(N(C)C)cc2)c(OC)c1	-1.1	51.5*	i	-25.9	72.9*
COc1ccccc1CNC(=O)COc1cc2c(c3oc(=O)cc(C)c13)CCC(C)(C)O2	1.2	53.2*	i	2.2	4.3
c1ccc2[nH]c(CCCCc3nc4ccccc4[nH]3)nc2c1	4.6	-1.2	i	3.6	37.9*
Cc1csc(NC(=O)C2CCCCC2)n1	-1.6	.	i	11.7	.
Cc1ccc(NC(=O)C2(c3ccccc3)CC2(Cl)Cl)cc1C (centres undefined)	-3.2	8.0	i	21.2	9.1
Cc1ccc(NS(=O)(=O)c2ccc(C(=O)NCC3CCCO3)cc2)cc1 (centres undefined)	9.3	-18.6	i	4.7	39.6*
O=C(Cn1c(=S)[nH]c2ccccc2c1=O)NCCc1ccccc1	3.0	-15.8	i	-7.7	38.2*
O=C(NCc1ccco1)C(=O)NCC1OCCCN1S(=O)(=O)c1ccccc1 (centres undefined)	-6.5	-2.5	i	8.4	-0.3
C/C(=N/NC(=O)c1nnn(-c2nonc2N)c1CSc1ccc(C)cc1)c1ccncc1	.	3.8	.	.	2.0
COc1cc(NC(=O)c2cccs2)c(OC)cc1NC(=O)CCC(=O)Nc1ccc2ncccc2c1	2.8	53.1*	i	.	15.4
N#Cc1cccc(C(=O)C(=O)N2CCN(c3ccccc3)CC2)c1	.	-11.1	.	.	-0.3
COc1cccc(N2CCN(c3ncnc4c3[nH]c3ccc(F)cc34)CC2C)c1 (centres undefined)	26.3	93.1*	i	-18.6	26.9
O=C(NCc1cc(C(F)(F)F)cc(C(F)(F)F)c1)c1cc(-c2cc(F)ccc2OCC2CCCO2)n[nH]1 (centres undefined)	.	-26.7	.	.	-1.4
Cc1cnc(NC(=O)CSc2ncc(-c3ccccc3)n2Cc2ccco2)s1	-0.9	78.2*	i	-15.6	57.9*
COc1cccc([C@@H]2CC=C(C(=O)O)[C@H](c3ccccc3F)N2S(=O)(=O)c2ccc(C)cc2)c1	.	-5.3	.	10.4	0.7
CCc1cccc(C)c1NC(=O)COC(=O)CCn1c(C)csc1=O	.	-19.6	.	.	1.4
CCOC(=O)c1c(C)[nH]c(C(=O)COC(=O)CCSc2ccccc2)c1C	-1.1	-6.9	i	-36.5	-1.9
CC(C)(C)c1nc(CN2CCOCC2)cc(CN2CCOCC2)c1O	-4.9	-9.0	i	17.7	2.0

Compound activity from PubChem BioAssay.
